ChEMBL document CHEMBL4028886 (J Med Chem, 2017)
Calls of active or inactive are those of the source. The rule behind the calls is not given here.

Tests used:
Type in all cases: cell-based
[1] = molecular target: Sodium-dependent noradrenaline transporter (Homo sapiens, UniProt P23975); experiment: Inhibition of re-uptake of [3H]MPP+ at human NET expressed in HEK293 cells preincubated for 5 mins followed by […] addition measured after 3 min by liquid scintillation counting
In short: (§1)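 HEK293 cells stably expressing human DAT or NET, seeded on PDL-coated plates 24 h before. Preincubated 5 min in Krebs–HEPES buffer pH 7.3 with compound at 0.001 μM to 1 mM (DMSO stock diluted in buffer). Substrate then added: 0.2 μM [3H]dopamine for DAT, 1 min; 0.05 μM [3H]MPP+ for NET, 3 min. Room temperature. Uptake stopped with ice-cold buffer. Cells lysed in 1% SDS and counted by scintillation. Unspecific uptake defined with 10 μM mazindol. IC50 by nonlinear regression.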

[2] = molecular target: T1, Sodium-dependent dopamine transporter (Homo sapiens, UniProt Q01959); experiment: Inhibition of re-uptake of [3H]-dopamine at human DAT expressed in HEK293 cells preincubated for 5 mins followed by [3H]-dopamine addition measured after 1 min by liquid scintillation counting; in short: as §1
[3] = molecular target: Sodium-dependent serotonin transporter (Homo sapiens, UniProt P31645); experiment: Inhibition of re-uptake of [3H]-5-HT at human SERT expressed in HEK293 cells preincubated for 5 mins followed by [3H]-dopamine addition measured after 1 min by liquid scintillation counting
[4] = molecular target: T1, Sodium-dependent dopamine transporter; experiment: Displacement of [3H]WIN 35,428 from human DAT expressed in HEK293 cells at 2 and 4 uM after 30 mins in presence of increasing concentration of cocaine by liquid scintillation counting
In short: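 Intact HEK-DAT cells on PDL-coated plates, in binding buffer (HEPES, NaCl, KCl, CaCl2, MgCl2, 10 μM ZnCl2, glucose, pH 7,3). Incubated with ~10 nM [3H]WIN 35,428, fixed concentrations of test compound and cocaine 0.001–1 μM, 30 min at 25 °C. Nonspecific binding defined with 30 μM mazindol. Cells lysed in 1% SDS and counted by scintillation. Reciprocal of bound (fmol) plotted against cocaine concentration as Dixon plot. Three experiments in triplicate, mean ± SD.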

T1 sequence (Q01959 whole entry): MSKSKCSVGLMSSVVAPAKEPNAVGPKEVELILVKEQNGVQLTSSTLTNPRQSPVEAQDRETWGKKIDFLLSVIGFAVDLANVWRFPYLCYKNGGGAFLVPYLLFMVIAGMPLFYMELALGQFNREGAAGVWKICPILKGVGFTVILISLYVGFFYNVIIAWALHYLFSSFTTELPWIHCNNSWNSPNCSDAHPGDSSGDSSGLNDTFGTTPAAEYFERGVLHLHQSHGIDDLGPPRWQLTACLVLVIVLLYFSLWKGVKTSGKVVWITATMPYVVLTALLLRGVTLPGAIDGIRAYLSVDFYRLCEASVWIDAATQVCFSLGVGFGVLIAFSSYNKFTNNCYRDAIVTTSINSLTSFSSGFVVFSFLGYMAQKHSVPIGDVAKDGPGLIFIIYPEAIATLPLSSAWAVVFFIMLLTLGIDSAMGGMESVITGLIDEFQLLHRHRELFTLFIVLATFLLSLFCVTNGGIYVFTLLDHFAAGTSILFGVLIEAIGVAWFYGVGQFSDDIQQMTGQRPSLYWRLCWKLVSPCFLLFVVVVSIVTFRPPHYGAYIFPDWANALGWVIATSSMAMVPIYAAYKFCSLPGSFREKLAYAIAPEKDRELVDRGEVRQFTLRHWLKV
Sequence of Sodium-dependent noradrenaline transporter (P23975 whole entry): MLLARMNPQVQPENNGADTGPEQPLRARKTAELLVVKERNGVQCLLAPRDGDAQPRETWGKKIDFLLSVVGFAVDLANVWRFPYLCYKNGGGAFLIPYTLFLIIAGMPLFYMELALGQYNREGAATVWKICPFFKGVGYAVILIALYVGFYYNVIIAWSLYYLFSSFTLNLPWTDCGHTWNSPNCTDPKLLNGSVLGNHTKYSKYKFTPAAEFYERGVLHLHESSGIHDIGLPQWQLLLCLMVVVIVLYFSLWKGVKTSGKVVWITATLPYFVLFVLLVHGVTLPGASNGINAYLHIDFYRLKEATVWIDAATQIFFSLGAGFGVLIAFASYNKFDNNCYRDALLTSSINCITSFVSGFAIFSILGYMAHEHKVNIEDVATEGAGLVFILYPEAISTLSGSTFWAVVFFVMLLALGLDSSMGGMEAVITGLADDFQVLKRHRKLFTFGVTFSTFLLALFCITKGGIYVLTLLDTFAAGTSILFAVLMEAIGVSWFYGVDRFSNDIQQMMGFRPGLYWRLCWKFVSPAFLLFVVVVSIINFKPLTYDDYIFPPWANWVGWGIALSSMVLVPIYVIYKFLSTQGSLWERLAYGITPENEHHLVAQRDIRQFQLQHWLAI
Sequence of Sodium-dependent serotonin transporter (P31645 whole entry): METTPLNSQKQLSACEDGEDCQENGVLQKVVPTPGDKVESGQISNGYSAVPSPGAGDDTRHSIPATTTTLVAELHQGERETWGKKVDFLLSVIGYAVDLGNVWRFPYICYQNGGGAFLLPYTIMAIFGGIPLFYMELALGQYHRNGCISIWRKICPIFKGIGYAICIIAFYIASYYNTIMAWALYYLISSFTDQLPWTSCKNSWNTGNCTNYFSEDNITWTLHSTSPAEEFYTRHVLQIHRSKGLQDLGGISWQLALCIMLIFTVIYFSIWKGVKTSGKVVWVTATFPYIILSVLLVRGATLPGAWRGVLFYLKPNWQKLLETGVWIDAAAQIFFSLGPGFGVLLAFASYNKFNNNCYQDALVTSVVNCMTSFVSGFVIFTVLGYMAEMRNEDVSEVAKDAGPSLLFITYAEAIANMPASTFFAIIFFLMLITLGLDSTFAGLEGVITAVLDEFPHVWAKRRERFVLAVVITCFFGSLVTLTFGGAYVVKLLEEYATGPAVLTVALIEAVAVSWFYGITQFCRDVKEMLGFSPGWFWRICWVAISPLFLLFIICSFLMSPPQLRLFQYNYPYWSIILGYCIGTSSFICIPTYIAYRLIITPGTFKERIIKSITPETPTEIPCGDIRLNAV

SMILES | IC50 ([1]; hek293) | IC50 ([2]; read-out: IC50) [µM] | IC50 ([3]; hek293) | IC50 ([1]; read-out: IC50) [µM] | IC50 ([3]; read-out: IC50) [µM] | IC50 ([2]; hek293) | inhibition [4]
Cc1ccc(C(c2ccc(C)cc2)[S+]([O-])Cc2cccs2)cc1 (stereo unspecified) | Not Active | 5.8 | Not Active | – | – | – | –
Cc1ccc(C(c2ccccc2)[S+]([O-])Cc2cccs2)cc1 (stereo unspecified) | – | 2 | – | 152 | 118 | – | –
[O-][S+](Cc1ccsc1Br)C(c1ccccc1)c1ccccc1 (stereo unspecified) | – | 29.3 | – | 144 | 59.6 | – | –
[O-][S+](Cc1cccs1)C(c1ccccc1)c1ccc(Br)cc1 (stereo in doubt; 11g) | – | 3.7 | – | – | – | – | –
[O-][S+](Cc1csc(Br)c1)C(c1ccccc1)c1ccccc1 (stereo unspecified) | – | 16.6 | – | 67.2 | 44.7 | – | –
Cc1nnc(C[S+]([O-])C(c2ccccc2)c2ccccc2)s1 (stereo unspecified) | Not Active | – | Not Active | – | – | Not Active | –
COC1NN=C(C[S+]([O-])C(c2ccccc2)c2ccccc2)S1 (stereo unspecified) | – | 108 | Not Active | 146 | – | – | –
[O-][S+](Cc1cc(C2CC2)on1)C(c1ccccc1)c1ccccc1 (stereo unspecified) | Not Active | 38.6 | Not Active | – | – | – | –
[O-][S+](Cc1ccc(Cl)s1)C(c1ccccc1)c1ccccc1 (stereo unspecified) | – | 12.8 | – | 68.4 | 57.2 | – | –
NC(=O)C[S+]([O-])C(c1ccccc1)c1ccccc1 (stereo unspecified) [MODAFINIL] | – | – | – | 284 | – | – | –
[O-][S+](Cc1cccs1)C(c1ccc(F)cc1)c1ccc(F)cc1 (stereo unspecified) | – | 4 | – | 113 | 120 | – | –
[O-][S+](Cc1ccsc1)C(c1ccccc1)c1ccccc1 (stereo unspecified) | – | 3 | Not Active | 57.6 | – | – | –
COc1cc(C)nc(C[S+]([O-])C(c2ccccc2)c2ccccc2)n1 (stereo unspecified) | – | 90.5 | Not Active | 228 | – | – | –
[O-][S+](Cc1cccs1)C(c1ccccc1)c1ccc(Br)cc1 (stereo in doubt; 11c) | Not Active | 4.2 | Not Active | – | – | – | –
[O-][S@@+](Cc1cccs1)[C@@H](c1ccccc1)c1ccc(Br)cc1 | Not Active | 4.1 | Not Active | – | – | – | –
CC(C)c1nnsc1C[S+]([O-])C(c1ccccc1)c1ccccc1 (stereo unspecified) | – | 69.1 | Not Active | 30 | – | – | –

SMILES | IC50 ([1]; hek293) | IC50 ([2]; read-out: IC50) [µM] | IC50 ([3]; hek293) | IC50 ([1]; read-out: IC50) [µM] | IC50 ([3]; read-out: IC50) [µM] | IC50 ([2]; hek293) | inhibition [4]
Cc1noc(C[S+]([O-])C(c2ccccc2)c2ccccc2)n1 (stereo unspecified) | Not Active | 56.7 | Not Active | – | – | – | –
Cc1cc(O)nc(C[S+]([O-])C(c2ccccc2)c2ccccc2)n1 (stereo unspecified) | Not Active | 109 | Not Active | – | – | – | –
[O-][S+](Cc1nc(O)cc(C(F)(F)F)n1)C(c1ccccc1)c1ccccc1 (stereo unspecified) | Not Active | 40.4 | Not Active | – | – | – | –
[O-][S+](Cc1cc(Br)cs1)C(c1ccccc1)c1ccccc1 (stereo unspecified) | Not Active | 13.7 | – | – | 70.9 | – | –
[O-][S+](Cc1sccc1Cl)C(c1ccccc1)c1ccccc1 (stereo unspecified) | – | 4.9 | Not Active | 188 | – | – | –
Cc1cnc(C[S+]([O-])C(c2ccccc2)c2ccccc2)nc1 (stereo unspecified) | Not Active | 156 | Not Active | – | – | – | –
[O-][S+](Cc1cccs1)C(c1ccccc1)c1ccc(Br)cc1 (stereo in doubt; 11h) | – | 2.4 | – | – | – | – | –
Cc1cc(C[S+]([O-])C(c2ccccc2)c2ccccc2)nc(C)n1 (stereo unspecified) | – | 82.6 | Not Active | 768 | – | – | –
[O-][S+](Cc1nc(C(F)(F)F)no1)C(c1ccccc1)c1ccccc1 (stereo unspecified) | – | 43.7 | – | 71 | 209 | – | –
O=c1[nH]nc(C[S+]([O-])C(c2ccccc2)c2ccccc2)s1 (stereo unspecified) | – | 38.1 | Not Active | 85.7 | – | – | –
Cc1scc(C[S+]([O-])C(c2ccccc2)c2ccccc2)c1C (stereo unspecified) | Not Active | 284 | Not Active | – | – | – | –
[O-][S+](Cc1ccncc1)C(c1ccccc1)c1ccccc1 (stereo unspecified) | Not Active | 63.5 | Not Active | – | – | – | –
COc1ccnc(C[S+]([O-])C(c2ccccc2)c2ccccc2)c1OC (stereo unspecified) | Not Active | – | Not Active | – | – | Not Active | –
[O-][S+](Cc1cccs1)C(c1ccc(Cl)cc1)c1ccc(Cl)cc1 (stereo unspecified) | Not Active | 7.2 | Not Active | – | – | – | –
Cc1nc(O)cc(C[S+]([O-])C(c2ccccc2)c2ccccc2)n1 (stereo unspecified) | Not Active | 3.1 | Not Active | – | – | – | Active
[O-][S@+](Cc1cccs1)[C@H](c1ccccc1)c1ccc(Br)cc1 | Not Active | 1.5 | Not Active | – | – | – | –
